Active and inactive are the calls of the source. The rule behind the calls is not given here.
Legend:
[1] = Growth inhibition of apoptosis-resistant human OE21 cells after 72 hrs by MTT assay; assay type: functional, cell-based; settings: OE21, 72 h
Summary of the method: (§1)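 Cells seeded at 10 000 to 40 000 cells/mL, depending on line, and plated 24 h before treatment. Cultured 72 h with or without (control) compound. Viable cells measured by MTT reduction to formazan, absorbance at 570 nm (reference 630 nm). IC50 reported as mean ± SEM. Media carried 4 mM glutamine, gentamicin and penicillin-streptomycin. B16F10 grown in RPMI with 10% heat-inactivated FCS.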

Hs 683 = experiment: Growth inhibition of apoptosis-sensitive human Hs 683 cells after 72 hrs by MTT assay; assay type: functional, cell-based; settings: Hs 683, 72 h; summary of the method: as §1
A549 = experiment: Growth inhibition of apoptosis-resistant human A549 cells after 72 hrs by MTT assay; assay type: functional, cell-based; settings: A549, 72 h; summary of the method: as §1
B16-F10 [2] = experiment: Cytostatic effect against apoptosis-sensitive mouse B16F10 cells assessed as impairment of cell population development at 20 uM by quantitative video microscopy
[3] = Growth inhibition of apoptosis-resistant human U373 cells after 72 hrs by MTT assay; assay type: functional, cell-based, U-373MG ATCC; settings: U373 MG; summary of the method: as §1
B16-F10 [4] = experiment: Growth inhibition of apoptosis-sensitive mouse B16F10 cells after 72 hrs by MTT assay; assay type: functional, cell-based; settings: B16-F10, 72 h; summary of the method: as §1
SK-MEL-28 = experiment: Growth inhibition of apoptosis-resistant human SK-MEL-28 cells after 72 hrs by MTT assay; assay type: functional, cell-based; settings: SK-MEL-28, 72 h; summary of the method: as §1
B16-F10 [5] = experiment: Cytostatic effect against apoptosis-sensitive mouse B16F10 cells assessed as impairment of cell population development at 20 uM by quantitative video microscopy; assay type: functional, cell-based
Summary of the method: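 Computer-assisted phase-contrast microscopy (quantitative videomicroscopy) of B16F10 cells in RPMI with 10% heat-inactivated FCS, monitored 72 h without (control) or with compound. Time-lapse image sequences built into movies. Growth level taken as ratio of cell counts in first versus last frames. Cells counted in 1 mm2 fields at G×20, triplicate conditions, five fields each (15 fields per condition), mean ± SEM.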

Compound | IC50 (A549) [µM] | IC50 (B16-F10 [4]) [µM] | IC50 (SK-MEL-28) [µM] | IC50 [1] [µM] | IC50 (Hs 683) [µM] | inhibition (B16-F10 [2]) | IC50 [3] [µM] | inhibition (B16-F10 [5])
C/C=C/C=C/C(=O)C1=C(O)[C@@]2(C)C3C(C(=O)CC/C=C/C)=C(O)[C@@]4(C)C1[C@]1(C)O[C@@]4(O)[C@@]3(C)O[C@@]12O [DIHYDROTRICHODIMEROL] | 33 | 3 | 33 | 28 | 34 | Active | 25 | 
O=C1N[C@@H]2C(=C[C@H](O)[C@@H](O)[C@H]2O)c2cc3c(c(O)c21)OCO3 [NARCICLASINE] | 0.05 | 0.05 | 0.05 | 0.05 | 0.05 |  | 0.05 | 
C/C=C/C=C/C(=O)[C@@H]1[C@@H]([C@]2(C)OC(=O)C(C)=C2O)C2\C(=C(O)/C=C/C=C/C)C(=O)[C@]1(C)C(=O)[C@@]2(C)O [BISLONGIQUINOLIDE] | 11 | 3 | 8 | 9 | 22 |  | 4 | 
O[C@H]1[C@H]2c3cc4c(cc3CN3CCC(=C[C@@H]1O)[C@H]23)OCO4 [LYCORINE] | 2 | 2 | 2 | 2 | 2 |  | 2 | Active

More lines, main results first:

IC50 (A549) [µM] | IC50 (B16-F10 [4]) [µM] | IC50 (SK-MEL-28) [µM] | Compound | IC50 [1] [µM] | IC50 (Hs 683) [µM] | inhibition (B16-F10 [2]) | IC50 [3] [µM] | inhibition (B16-F10 [5])
> 100 | > 100 | > 100 | C[C@@H]1[C@@]2(C)CC[C@@H]3[C@H]2CC[C@@]1(C)O[C@]3(C)O [SEIRICARDINE C] | > 100 | > 100 |  | > 100 | 
> 100 | > 100 | > 100 | C[C@@H]1[C@@]2(C)CC[C@@H]3[C@H]2CC[C@@]1(C)O[C@@]3(C)O [SEIRICARDINE B] | > 100 | > 100 |  | > 100 | 

From ChEMBL document CHEMBL1157774, “Investigations of fungal secondary metabolites with potential anticancer activity” (J Nat Prod, 2010)
